Source: PubChem
PMI activator = phosphomannose isomerase (human) activation | purified human PMI, coupled resazurin fluorescence, 20 min; stronger effect = higher value; 1 = vehicle control, 0 substrate-free wells | activation factor at 20 µM | 190,000 tested, 0.005% active | P34949;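 active means activation factor of 2 or more at 20 µM, relative to plate controls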
Rad51 HR inh = blocks human Rad51 in homologous recombination; hRad51 DNA strand exchange, fluorescence dequenching; inhibition, % at 10 µM; 200,000 tested, 0.085% active; AID 1385;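 active means inhibition above 40% at the single screening dose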
Target sequence (Q06609 whole entry, looked up): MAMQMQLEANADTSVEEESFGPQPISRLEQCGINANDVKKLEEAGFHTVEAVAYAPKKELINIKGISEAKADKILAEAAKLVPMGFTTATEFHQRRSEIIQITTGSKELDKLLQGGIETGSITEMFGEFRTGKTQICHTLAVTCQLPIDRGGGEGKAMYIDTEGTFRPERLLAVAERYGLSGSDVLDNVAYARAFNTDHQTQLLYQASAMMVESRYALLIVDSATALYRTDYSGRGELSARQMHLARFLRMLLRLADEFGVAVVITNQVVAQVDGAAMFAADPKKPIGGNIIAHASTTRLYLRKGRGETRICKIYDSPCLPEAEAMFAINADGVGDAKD
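Material: human Rad51–ssDNA filaments; Probe or stimulus: labelled 47-mer dsDNA for strand exchange; Doses: single 10 µM dose; Incubation: 37 °C 15-min filament assembly, 30-min compound preincubation, 15-min exchange; Technique: FRET fluorescence dequenching, excitation 485 nm, emission 520 nm; Measure: Fluorescence-based percent inhibition, control- and blank-normalised; Benchmarks: plate control and blank wells.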
PMI act hi M6P = increases human PMI activity with near-saturating mannose 6-phosphate; coupled PMI enzyme assay, resazurin fluorescence, 20 min; stronger effect = higher value; 1 = untreated enzyme, 0 = substrate-free blank; activation factor at 20 µM; 190,000 tested, 0.34% active;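 active means activation factor of 2 or more at 20 µM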
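Test system: human phosphomannose isomerase with PGI, G6PDH, diaphorase coupling enzymes / Doses: 20 µM compound, 1% DMSO / Times: enzyme reaction with compound 20 min at room temperature / Measured by: Diaphorase-driven resazurin-to-resorufin fluorescence, excitation 544, emission 590 nm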
m-calpain inh = inhibitors of pig calpain II. purified calpain II, fluorogenic peptide substrate, 30 min. inhibition, % at 16 µM. AID 1236. 220,000 tested, 0.37% active;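 active means inhibition above about 50%, limit read from the data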
L major viab = inhibitors of Leishmania major promastigote growth | 200,000 tested, 9% active | Leishmania major promastigotes, resazurin fluorescence viability | inhibition, % at 10 µM; in the data active means inhibition above about 50%;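 further: promastigotes grown with compound for 44 hours at 28 °C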
WT yeast gro inh = growth inhibition of WT yeast, mitochondrial fusion screen | mitochondrial fusion phenotypic screen, WT strain | inhibition, % at 10 µM | 190,000 tested, 2.1% active | AID 1362; in the data active means inhibition above about 58%; tested in S. cerevisiae
Hits are given with their value; n = inactive; x = not tested or not shown. A selection: hits, their analogues and other compounds. The true share with any hit is near 9.8%.

SMILES	PMI activator	Rad51 HR inh	PMI act hi M6P	m-calpain inh	L major viab	WT yeast gro inh
CCCNS(=O)(=O)c1ccc(OCC(=O)N2CCCC2)cc1	n	x	n	n	n	n
CCOc1ccccc1NC(=O)COC(=O)CC(NC(N)=O)c1ccc(Cl)cc1 (stereo not drawn)	n	n	n	n	n	n
COc1ccc(N2C(=O)C(CC(=O)Nc3ccccc3)N(Cc3ccccn3)C2=S)cc1 (stereo not drawn)	n	n	n	n	n	n
CC(=O)N1CSCC1C(=O)NNS(=O)(=O)c1cccc(C(F)(F)F)c1 (stereo not drawn)	x	n	x	n	x	x
CCC(c1nnc(SCC(=O)Nc2ccc(C(C)=O)cc2)n1C1CCCCC1)N(C)C (stereo not drawn)	n	n	n	n	61	n
O=C1CCCCC1Sc1nnc(-c2ccc3c(c2)OCO3)o1 (stereo not drawn)	n	n	n	n	n	n
O=C(CN1C(=O)C2C3CC(C(Br)C3Br)C2C1=O)Nc1ccc(C(=O)O)cc1 (stereo not drawn)	x	n	x	n	x	x
O=C(NCC1OCCc2ccccc21)c1cc(COc2c(F)cccc2F)on1 (stereo not drawn)	n	x	n	n	n	n
CCCOC(=O)c1ccc(NC(=O)CCOc2ccccc2)cc1	n	n	n	n	n	n
Cc1cc(=O)oc2cc(O)c(N=Nc3ccccc3)cc12	x	n	x	n	x	x
CCOC(=O)C1=C(C)N(C)C(C)=C(C(=O)OCC)C1c1ccsc1	n	n	n	n	n	n
CCS(=O)(=O)CCSc1nc2c(cc1C#N)CCCC2	n	n	n	n	n	61
CN(C)S(=O)(=O)c1ccc(N2CCCC2)c(C(=O)Nc2nc(-c3ccc(F)cc3)cs2)c1	n	n	n	n	98	n
COc1ccc(-c2cc(C(=O)N/N=C/c3ccc4c(c3)OCO4)c3ccccc3n2)c(OC)c1	n	n	n	n	77	n
CCCCCn1c2c(c(=N)c3ccccc31)CCC2	x	n	x	n	x	x
COc1ccc(O[C@H]2C=C[C@@H](c3ccccc3)O[C@@H]2COC(=O)CCC(C)=NO[C@@H]2O[C@H](COC(C)=O)[C@@H](OC(C)=O)[C@H](OC(C)=O)[C@H]2OC(C)=O)cc1	n	n	n	n	n	n
O=C(/C=C1\SC(=O)N(CC(=O)Nc2ccc(Cl)cc2)C1=O)Nc1ccc(F)cc1	n	n	n	n	n	n
NC(=O)CSc1ccc(-c2ccc(F)cc2)nn1	n	n	n	n	n	n
Cn1c(=O)c(C(=O)COC(=O)c2cc(-c3ccco3)nc3ccccc23)c(N)n(Cc2ccccc2)c1=O	n	x	n	n	99	n
Oc1ccc(C2=NNC(=NCc3ccc4c(c3)OCO4)SC2)c(O)c1	n	n	n	n	n	n
CCC(C)(C)c1ccc(OCCCC[n+]2cccc(C)c2C)c(C(C)(C)CC)c1	x	n	x	n	x	x
CCC(C)(C)n1nnnc1C(c1ccc(C)cc1)N(Cc1ccco1)Cc1cccs1 (stereo not drawn)	n	n	n	n	n	n
COc1cc(C2C(Oc3ccccc3C)C(=O)N2Cc2ccc(F)cc2)cc(OC)c1OC (stereo not drawn)	n	n	n	n	99	n
CN(C(=O)CSc1nnc(-c2ccncc2)n1-c1ccccc1)C1CCS(=O)(=O)C1 (stereo not drawn)	x	48	x	n	x	x
CN(C)CCN(Cc1cc2cc3c(cc2[nH]c1=O)OCO3)C(=S)NCC1CCCO1 (stereo not drawn)	n	n	n	n	n	n
SMILES	PMI activator	Rad51 HR inh	PMI act hi M6P	m-calpain inh	L major viab	WT yeast gro inh
CC(C)(C)OC(=O)NCCCCCNC(=O)c1[nH]cnc1C(=O)N[C@@H](CCCCNC(=O)OC(C)(C)C)C(=O)OC(C)(C)C	n	n	n	54	n	n
Cc1ccc2nc(-c3ccccc3)c(-c3ccccc3)nc2c1	n	n	n	n	n	65
COc1ccc(CC(=O)NC2CCN(CC(=O)Nc3ccc4c(c3)OCCO4)CC2)cc1OC	n	n	n	n	n	n
CCOc1ccccc1CN1CCN(C2CCSCC2)CC1CCO (stereo not drawn)	n	n	n	n	n	n
CCC1Oc2ccc(C)cc2N(CC(=O)N(Cc2cccnc2)Cc2ccc(C)o2)C1=O (stereo not drawn)	n	n	n	n	100	n
Cc1cccc(Nc2nc(N)c([N+](=O)[O-])c(N3CCC(C)CC3)n2)c1	n	n	n	n	n	n
O=c1[nH]cc(NCCNc2ncc(C(F)(F)F)cc2Cl)c(=O)[nH]1	n	n	n	n	n	n
CC(C)(C)C(=O)Nc1nnc(COc2ccc(Cl)cc2)s1	x	n	x	n	x	x
O=C(c1cc(Br)c(Br)s1)N1CCN(C/C=C/c2ccccc2)CC1	n	n	n	n	n	63.7
CCOC(=O)C1=C(CBr)NC(=O)NC1C (stereo not drawn)	n	n	n	n	n	n
CCOC(=O)c1ccc(-n2c(CN3CCN(CC)CC3)nc3ccc([N+](=O)[O-])cc3c2=O)cc1	n	n	n	n	n	n
O=C(Nc1cnn(Cc2ccc(Cl)cc2)c1)c1ccc([N+](=O)[O-])cc1	n	n	n	n	n	n
CCOC(=O)C1(Cc2cccc(OC)c2)CCN(Cc2cccnc2)CC1	x	n	x	n	55	n
COC(=O)c1ccc(Cn2nc(C)c(Cl)c2C)o1	n	n	n	n	n	n
CCOc1ccc(-c2nc(-c3ccncc3)no2)cc1OCC	n	n	n	n	89	n
Cn1c(NCc2ccco2)nc2c1c(=O)n(Cc1ccc(Cl)c(Cl)c1)c(=O)n2C	n	n	n	86	n	n
CCOc1ccccc1NC(=S)NC1CCCCC1	n	n	n	n	92.2	n
COC(=O)c1ccc(CO/N=C(\NC(C)=O)c2nonc2NC(C)=O)cc1	n	n	n	n	n	n
O=C(NCCCN1CCOCC1)c1ccc(Sc2ccc(F)cc2)c([N+](=O)[O-])c1	n	n	n	n	100	n
COc1ccc(OC)c(C(=O)C2COC(=O)C2)c1 (stereo not drawn)	n	n	n	n	56	n
CC(C)(C)NC(=O)COC(=O)CCC(=O)c1cccs1	n	n	n	n	n	n
O=C(COc1ccccc1)Nc1ccc2[nH]c(=O)[nH]c2c1	n	n	n	n	89.7	n
COc1ccc(-c2csc(C3=C(O)CN(Cc4ccc(S(N)(=O)=O)cc4)C3=N)n2)cc1OC	n	n	n	n	n	n
O=[N+]([O-])c1cc(-c2nc(-c3ccncc3)no2)cc([N+](=O)[O-])c1	n	x	n	n	94	n
CCN(CC)C(=S)SCC(=O)c1ccccc1	n	n	n	n	n	n
SMILES	PMI activator	Rad51 HR inh	PMI act hi M6P	m-calpain inh	L major viab	WT yeast gro inh
Cc1ccc(-c2ccc(S(=O)(=O)N3CCN(C)CC3)cc2)cc1	n	n	n	n	n	n
CCN1C(=O)c2ccccc2S(=O)c2ccc(C(=O)N3CCOCC3)cc21 (stereo not drawn)	x	n	x	n	x	x
COc1ccc(C2c3c(ncn(CCN4CCOCC4)c3=N)Oc3ccc4ccccc4c32)cc1OC (stereo not drawn)	n	n	n	n	100.4	n
CCN(CC(=O)Nc1ccc2c(c1)CCC2)Cc1nc2ccccc2c(=O)[nH]1	n	n	n	n	n	n
C=C(C)C1CC=C(C)/C(=N/NC(=O)c2ccc(NC(=O)CC)cc2)C1 (stereo not drawn)	n	n	n	n	99	n
Cc1ccc(-n2c3nc(=O)[nH]c(=O)c-3cc3cc([N+](=O)[O-])ccc32)cc1	n	x	n	n	94.9	n
O=C(Cn1cnc2cc([N+](=O)[O-])ccc2c1=O)Nc1ccc(N2CCOCC2)cc1	x	n	x	n	x	x
CC1=CC(=O)C=C(C)C1=NOc1ccc([N+](=O)[O-])cc1	n	n	n	n	60	n
